Measured values from ChEMBL document CHEMBL4257575, “Discovery of Novel Flavonoid Dimers To Reverse Multidrug Resistance Protein 1 (MRP1, ABCC1) Mediated Drug Resistance in Cancers Using a High Throughput Platform with "Click Chemistry"” (J Med Chem, 2018).

Molecular target: Multidrug resistance-associated protein 1 (Homo sapiens, UniProt P33527)
Assay: Inhibition of MRP1 in human 2008/MRP1 cells assessed as potentiation of doxorubicin-induced cytotoxicity by measuring cell survival at 2 uM after 5 days by MTS assay relative to control
Type: cell-based
Conditions: 120 h
How it was run: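 2008/MRP1 cells (retroviral human MRP1 transfectant; RPMI 1640, 10% FBS) at 4,000 per well, with 100 nM doxorubicin plus crude, unpurified click products in DMSO: 2 µM in the primary screen, 1 µM in the secondary. Incubated 5 days at 37 °C. MTS/PMS added for 2 h at 37 °C, absorbance read at 490 nm. % survival is relative to wells without DOX or product. Run in triplicate, at least three experiments.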

Sequence of Multidrug resistance-associated protein 1 (P33527 whole entry): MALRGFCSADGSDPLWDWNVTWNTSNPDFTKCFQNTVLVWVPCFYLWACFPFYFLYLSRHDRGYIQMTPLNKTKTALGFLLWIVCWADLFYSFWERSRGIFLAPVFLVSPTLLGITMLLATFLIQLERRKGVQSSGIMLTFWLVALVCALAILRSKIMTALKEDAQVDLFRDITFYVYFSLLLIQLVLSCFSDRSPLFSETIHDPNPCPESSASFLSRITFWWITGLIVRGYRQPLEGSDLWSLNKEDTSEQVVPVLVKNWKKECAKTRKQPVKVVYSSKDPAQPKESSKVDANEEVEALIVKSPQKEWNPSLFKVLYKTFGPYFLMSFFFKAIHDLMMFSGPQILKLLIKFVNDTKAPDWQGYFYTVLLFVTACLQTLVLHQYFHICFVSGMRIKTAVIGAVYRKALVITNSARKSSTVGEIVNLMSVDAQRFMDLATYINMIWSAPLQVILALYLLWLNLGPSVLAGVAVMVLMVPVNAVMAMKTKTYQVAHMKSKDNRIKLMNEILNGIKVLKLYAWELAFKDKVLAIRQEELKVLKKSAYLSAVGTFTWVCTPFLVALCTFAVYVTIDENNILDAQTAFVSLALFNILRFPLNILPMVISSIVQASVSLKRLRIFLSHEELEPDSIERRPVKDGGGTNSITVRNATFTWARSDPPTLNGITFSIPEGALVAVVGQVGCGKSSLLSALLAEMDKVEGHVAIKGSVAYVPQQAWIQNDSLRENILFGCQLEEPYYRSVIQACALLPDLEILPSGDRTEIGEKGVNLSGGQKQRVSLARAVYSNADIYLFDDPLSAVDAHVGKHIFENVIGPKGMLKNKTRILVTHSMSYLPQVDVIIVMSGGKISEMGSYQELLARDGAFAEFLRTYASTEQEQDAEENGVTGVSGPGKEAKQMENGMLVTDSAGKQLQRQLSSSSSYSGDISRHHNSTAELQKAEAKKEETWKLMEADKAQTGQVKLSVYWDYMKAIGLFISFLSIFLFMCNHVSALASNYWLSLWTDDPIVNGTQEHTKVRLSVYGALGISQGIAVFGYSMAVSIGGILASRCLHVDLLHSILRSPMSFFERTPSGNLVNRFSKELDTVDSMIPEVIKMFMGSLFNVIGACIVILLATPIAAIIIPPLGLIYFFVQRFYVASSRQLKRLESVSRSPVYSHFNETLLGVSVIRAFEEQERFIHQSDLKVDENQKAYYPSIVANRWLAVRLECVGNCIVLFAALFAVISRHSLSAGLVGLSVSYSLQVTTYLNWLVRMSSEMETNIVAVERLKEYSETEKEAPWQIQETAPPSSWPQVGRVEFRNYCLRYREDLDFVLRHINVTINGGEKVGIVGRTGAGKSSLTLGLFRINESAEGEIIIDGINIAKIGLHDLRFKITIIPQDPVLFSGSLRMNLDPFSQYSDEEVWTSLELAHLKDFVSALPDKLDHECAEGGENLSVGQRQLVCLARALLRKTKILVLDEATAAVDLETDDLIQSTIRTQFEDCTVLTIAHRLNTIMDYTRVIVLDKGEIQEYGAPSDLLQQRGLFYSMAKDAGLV

SMILES	Survival
O=c1c(OCc2ccccc2)c(-c2cccc(OCCOCCn3cc(-c4cccc(-c5cn(CCOCCOc6cccc(-c7oc8ccccc8c(=O)c7OCc7ccccc7)c6)nn5)c4)nn3)c2)oc2ccccc12	89%
O=c1cc(-c2ccc(OCCCc3cn(CCOCCOCCOc4ccc(-c5cc(=O)c6ccccc6o5)cc4)nn3)cc2)oc2ccccc12	56%
Cc1ccc(C(=O)/C=C/c2ccc(OCCCCc3cn(CCOCCOCCOc4ccc5c(=O)cc(-c6ccccc6)oc5c4)nn3)cc2)c(O)c1	72%
C#CCOCCOc1ccc2c(=O)cc(-c3ccccc3)oc2c1	98%
COc1cccc(COc2c(-c3ccc(OCCOCCn4cc(CCCOc5ccc(-c6nc7ccccc7c(=O)[nH]6)cc5)nn4)cc3)oc3ccccc3c2=O)c1	67%
O=c1[nH]c(-c2ccc(OCCCc3cn(CCOCCOCCOc4ccc(-c5cc(=O)c6ccccc6o5)cc4)nn3)cc2)nc2ccccc12	76%
O=c1c(OCc2ccccc2)c(-c2ccc(OCCOCCOCCn3cc(CN4CCN(Cc5cn(CCOCCOCCOc6ccc(-c7oc8ccccc8c(=O)c7OCc7ccccc7)cc6)nn5)CC4)nn3)cc2)oc2ccccc12	96%
O=c1cc(-c2ccc(OCCOCCOCCn3cc(CN(Cc4cn(CCOCCOCCOc5ccc(-c6cc(=O)c7cc(F)ccc7o6)cc5)nn4)Cc4cn(CCOCCOCCOc5ccc(-c6cc(=O)c7cc(F)ccc7o6)cc5)nn4)nn3)cc2)oc2ccc(F)cc12	77%
O=c1[nH]c(-c2ccc(OCCCc3cn(CCOCCOc4ccc(-c5cc(=O)c6cc(F)ccc6o5)cc4)nn3)cc2)nc2ccccc12	76%
Cc1ccc2oc(-c3ccc(OCCOCCOCCn4cc(CCCOc5ccc6c(=O)cc(-c7ccccc7)oc6c5)nn4)cc3)cc(=O)c2c1	55%
O=c1cc(-c2ccccc2)oc2cc(OCCCc3cn(CCOc4cccc5c(=O)cc(-c6ccccc6)oc45)nn3)ccc12	56%
Cc1ccc2oc(-c3ccc(OCCCCc4cn(CCOc5cccc6c(=O)cc(-c7ccccc7)oc56)nn4)cc3)cc(=O)c2c1	75%
Cc1ccc2oc(-c3ccc(OCCOCCOCCn4cc(CCCOc5ccc(-c6cc(=O)c7ccccc7o6)cc5)nn4)cc3)cc(=O)c2c1	51%
O=c1cc(-c2ccc(OCCCc3cn(CCOCCOc4cccc(-c5oc6ccccc6c(=O)c5OCc5ccccc5)c4)nn3)cc2)oc2ccc(F)cc12	79%
Cc1ccc(C(=O)/C=C/c2ccc(OCCCCc3cn(CCOCCOc4ccc(-c5cc(=O)c6cc(F)ccc6o5)cc4)nn3)cc2)c(O)c1	71%
COc1cccc(COc2c(-c3ccc(OCCCCc4cn(CCOCCOc5ccc(-c6oc7ccccc7c(=O)c6OCc6cccc(OC)c6)cc5)nn4)cc3)oc3ccccc3c2=O)c1	57%
O=c1cc(-c2ccccc2)oc2cc(OCCOCCn3cc(CN4CCN(Cc5cn(CCOCCOc6ccc7oc(-c8ccccc8)cc(=O)c7c6)nn5)CC4)nn3)ccc12	99%
COc1cccc(COc2c(-c3ccc(OCCCCc4cn(CCOCCOCCOc5ccc(-c6cc(=O)c7cc(F)ccc7o6)cc5)nn4)cc3)oc3ccccc3c2=O)c1	60%
O=c1cc(-c2ccc(OCCCc3cn(CCOCCOCCOc4ccc(-c5cc(=O)c6cc(F)ccc6o5)cc4)nn3)cc2)oc2ccc(F)cc12	76%
O=c1cc(-c2ccccc2)oc2cc(OCCCCc3cn(CCOCCOc4ccc(-c5cc(=O)c6cc(F)ccc6o5)cc4)nn3)ccc12	52%

SMILES	Survival
O=Cc1ccc(OCCCCc2cn(CCOCCOc3cccc(-c4oc5ccccc5c(=O)c4OCc4ccccc4)c3)nn2)cc1	82%
Cc1ccc(C(=O)/C=C/c2ccc(OCCCCc3cn(CCOCCOCCOc4ccc(-c5cc(=O)c6cc(C)ccc6o5)cc4)nn3)cc2)c(O)c1	61%
Cc1ccc2oc(-c3ccc(OCCOCCOCCn4cc(CNc5ccccc5)nn4)cc3)cc(=O)c2c1	86%
[N-]=[N+]=NCCOc1ccc2c(=O)cc(-c3ccccc3)oc2c1	79%
CCc1ccc(O)c(C(=O)/C=C/c2ccc(OCCCCc3cn(CCOCCOc4cccc(-c5oc6ccccc6c(=O)c5OCc5ccccc5)c4)nn3)cc2)c1	85%
COc1cccc(COc2c(-c3ccc(OCCOCCn4cc(CCN5C(=O)c6ccccc6C5=O)nn4)cc3)oc3ccccc3c2=O)c1	75%
O=C(/C=C/c1ccc(OCCCCc2cn(CCOCCOCCOc3ccc(-c4cc(=O)c5cc(F)ccc5o4)cc3)nn2)cc1)c1ccc(F)cc1O	53%
O=c1cc(-c2ccc(OCCCc3cn(CCOCCOc4ccc(-c5cc(=O)c6cc(F)ccc6o5)cc4)nn3)cc2)oc2ccc(F)cc12	74%
O=c1cc(-c2ccccc2)oc2cc(OCCOCCn3cc(COCCOc4ccc5c(=O)cc(-c6ccccc6)oc5c4)nn3)ccc12	60%
COc1cccc(COc2c(-c3ccc(OCCOCCn4cc(CCCOc5ccc(-c6cc(=O)c7ccc(F)cc7o6)cc5)nn4)cc3)oc3ccccc3c2=O)c1	61%
CN(CCN(C)Cc1cn(CCOCCOc2ccc3oc(-c4ccccc4)cc(=O)c3c2)nn1)Cc1cn(CCOCCOc2ccc3c(=O)cc(-c4ccccc4)oc3c2)nn1	99%
COc1cccc(COc2c(-c3ccc(OCCOCCN=[N+]=[N-])cc3)oc3ccccc3c2=O)c1	57%
O=c1c(OCc2ccccc2)c(-c2ccc(OCCOCCn3cc(CNc4ccccc4)nn3)cc2)oc2ccccc12	91%
COc1cccc(COc2c(-c3ccc(OCCOCCn4cc(CCCCOc5ccc(/C=C/C(=O)c6ccc(C)cc6O)cc5)nn4)cc3)oc3ccccc3c2=O)c1	78%
O=C1c2ccccc2C(=O)N1CCc1cn(CCOCCOc2ccc3c(=O)cc(-c4ccccc4)oc3c2)nn1	51%
O=c1c(OCc2ccccc2)c(-c2ccc(OCCOCCn3cc(-c4cccc(-c5cn(CCOCCOc6ccc(-c7oc8ccccc8c(=O)c7OCc7ccccc7)cc6)nn5)c4)nn3)cc2)oc2ccccc12	87%
COc1cccc(COc2c(-c3ccc(OCCOCCn4cc(CN5CCN(Cc6cn(CCOCCOc7ccc(-c8oc9ccccc9c(=O)c8OCc8cccc(OC)c8)cc7)nn6)CC5)nn4)cc3)oc3ccccc3c2=O)c1	85%
CN(CCN(C)Cc1cn(CCOCCOc2ccc(-c3cc(=O)c4cc(F)ccc4o3)cc2)nn1)Cc1cn(CCOCCOc2ccc(-c3cc(=O)c4cc(F)ccc4o3)cc2)nn1	73%
O=c1cc(-c2ccccc2)oc2cc(OCCOCCOCCn3cc(CNc4ccccc4)nn3)ccc12	90%
O=c1cc(-c2ccc(OCCCc3cn(CCOc4cccc5c(=O)cc(-c6ccccc6)oc45)nn3)cc2)oc2cc(F)ccc12	77%

SMILES	Survival
C#CCCCCOc1ccc(-c2oc3ccccc3c(=O)c2OCc2cccc(OC)c2)cc1	71%
O=C(/C=C/c1ccc(OCCCCc2cn(CCOCCOCCOc3ccc4c(=O)cc(-c5ccccc5)oc4c3)nn2)cc1)c1ccc(F)cc1O	67%
O=c1cc(-c2ccccc2)oc2cc(OCCCCc3cn(CCOCCOc4ccc(-c5oc6ccccc6c(=O)c5OCc5ccccc5)cc4)nn3)ccc12	79%
O=c1cc(-c2ccc(OCCOCCOCCn3cc(-c4ccc(-c5cn(CCOCCOCCOc6ccc(-c7cc(=O)c8cc(F)ccc8o7)cc6)nn5)cc4)nn3)cc2)oc2ccc(F)cc12	83%
CN(CCN(C)Cc1cn(CCOCCOCCOc2ccc(-c3cc(=O)c4ccccc4o3)cc2)nn1)Cc1cn(CCOCCOCCOc2ccc(-c3cc(=O)c4ccccc4o3)cc2)nn1	71%
COc1cccc(COc2c(-c3ccc(OCCCCc4cn(CCOCCOc5ccc(-c6cc(=O)c7cc(F)ccc7o6)cc5)nn4)cc3)oc3ccccc3c2=O)c1	65%
O=c1cc(-c2ccccc2)oc2cc(OCCCc3cn(CCOCCOc4ccc(-c5cc(=O)c6cc(F)ccc6o5)cc4)nn3)ccc12	55%
Cc1ccc2oc(-c3ccc(OCCOCCOCCn4cc(-c5ccc(-c6cn(CCOCCOCCOc7ccc(-c8cc(=O)c9cc(C)ccc9o8)cc7)nn6)cc5)nn4)cc3)cc(=O)c2c1	74%
[N-]=[N+]=NCCOCCOCCOc1ccc2c(=O)cc(-c3ccccc3)oc2c1	90%
O=c1cc(-c2ccc(OCCOCCOCCn3cc(CCCCOc4ccc5c(=O)cc(-c6ccccc6)oc5c4)nn3)cc2)oc2ccccc12	57%
Cc1ccc2oc(-c3ccc(OCCOCCOCCn4cc(CCCCOc5ccc6c(=O)cc(-c7ccccc7)oc6c5)nn4)cc3)cc(=O)c2c1	51%
O=c1cc(-c2ccccc2)oc2cc(OCCN(Cc3ccccc3)Cc3cn(CCOCCOCCOc4ccc(-c5oc6ccccc6c(=O)c5OCc5ccccc5)cc4)nn3)ccc12	65%
O=c1cc(-c2ccccc2)oc2cc(OCCOCCn3cc(-c4ccc(-c5cn(CCOCCOc6ccc7oc(-c8ccccc8)cc(=O)c7c6)nn5)cc4)nn3)ccc12	79%
O=c1cc(-c2ccc(OCCOCCn3cc(-c4ccc(-c5cn(CCOCCOc6ccc(-c7cc(=O)c8ccccc8o7)cc6)nn5)cc4)nn3)cc2)oc2ccccc12	81%
O=c1cc(-c2ccc(OCCOCCn3cc(CN4CCN(Cc5cn(CCOCCOc6ccc(-c7cc(=O)c8ccccc8o7)cc6)nn5)CC4)nn3)cc2)oc2ccccc12	116%
O=c1cc(-c2ccc(OCCOCCn3cc(CN(Cc4cn(CCOCCOc5ccc(-c6cc(=O)c7cc(F)ccc7o6)cc5)nn4)Cc4cn(CCOCCOc5ccc(-c6cc(=O)c7cc(F)ccc7o6)cc5)nn4)nn3)cc2)oc2ccc(F)cc12	76%
O=c1cc(-c2ccc(OCCCc3cn(CCOCCOCCOc4ccc5c(=O)cc(-c6ccccc6)oc5c4)nn3)cc2)oc2cc(F)ccc12	52%
O=c1[nH]c(-c2ccc(OCCCc3cn(CCOCCOCCOc4ccc(-c5oc6ccccc6c(=O)c5OCc5ccccc5)cc4)nn3)cc2)nc2ccccc12	68%
COc1cccc(COc2c(-c3ccc(OCCOCCn4cc(CCCCOc5ccc(/C=C/C(=O)c6ccc(F)cc6O)cc5)nn4)cc3)oc3ccccc3c2=O)c1	75%
Cc1ccc2oc(-c3ccc(OCCOCCOCCn4cc(CN(Cc5cn(CCOCCOCCOc6ccc(-c7cc(=O)c8cc(C)ccc8o7)cc6)nn5)Cc5cn(CCOCCOCCOc6ccc(-c7cc(=O)c8cc(C)ccc8o7)cc6)nn5)nn4)cc3)cc(=O)c2c1	71%
